Consider 7 molecules from ChEMBL document CHEMBL1649354, “Bioactivity-guided isolation of GABA(A) receptor modulating constituents from the rhizomes of Actaea racemosa” (J Nat Prod, 2010).

Structures are written as SMILES.

Common to all, as to format: cell-based
In experiment [1] the test system is Oocyte. In words: Allosteric modulation of alpha1beta2gamma2S GABAA receptor expressed in Xenopus laevis oocytes assessed as stimulation of GABA-induced chloride current at 100 uM by electrophysiology. Put shortly:
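Two-microelectrode voltage clamp; GABA at EC3-10 (eliciting 3–10% of maximal current, determined at the start of each experiment). Test material applied for 1 min equilibration before GABA, then co-applied. Stimulation calculated as (I(GABA+Comp)/IGABA) − 1 at 100 µM, reported as %. Mean ± SE, n = 4–7 oocytes, at least two oocyte batches; oocytes with currents >3 µA discarded.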

In experiment [2] the test system is Oocyte. In words: Allosteric modulation of alpha1beta2gamma2S GABAA receptor expressed in Xenopus laevis oocytes assessed as stimulation of GABA-induced chloride current at 300 uM by electrophysiology. The essentials: (§1)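 Two-microelectrode voltage clamp of oocytes. GABA applied at EC3-10 (3-10% of maximal current), set at the start of each experiment. Compound pre-applied for 1 min before GABA. Enhancement taken as (I(GABA+Comp)/IGABA) - 1. Concentration-response data fitted to 1/[1 + (EC50/[Comp])nH]. Mean ± SE from ≥4 oocytes and ≥2 oocyte batches.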

Experiment [3] deals with Oocyte. In words: (§2) Allosteric modulation of alpha1beta2gamma2S GABAA receptor expressed in Xenopus laevis oocytes assessed as stimulation of GABA-induced chloride current by electrophysiology. Put shortly:
as §1

Experiment [4] in a line: as §2. Particulars: Oocyte. The essentials:
as §1

Take `CC(=O)O[C@@H]1C[C@@]23C[C@@]24CC[C@H](O[C@@H]2OC[C@@H](O)[C@H](O)[C@H]2O)C(C)(C)[C@@H]4CC[C@H]3[C@]2(C)C[C@@H]3O[C@]4(C[C@@H](C)[C@@H]3[C@@]12C)O[C@H](O)[C@@]1(C)O[C@@H]41` [ACTEIN]: the values for the Activity in the experiment with Oocyte [1], with Oocyte [2] and in the experiment on Oocyte [3] were 305%, 378% and “Dose-dependent effect”, respectively. In addition, the concentration for a half-maximal effect (EC50) in experiment [4] worked out at 36 µM.

In the case of `CC(=O)O[C@H](C[C@@H](C)[C@H]1C(=O)[C@H](O)[C@@]2(C)[C@@H]3CC[C@H]4C(C)(C)[C@@H](O[C@@H]5OC[C@@H](O)[C@H](O)[C@H]5O)CC[C@@]45C[C@@]35CC[C@]12C)[C@H]1OC1(C)C`, the Activity in the experiment on Oocyte [1] is 1690%; in the experiment on Oocyte [2], 1950%; in the experiment on Oocyte [3] it was “Dose-dependent effect”. The EC50 in experiment [4] came to 27 µM.

`C[C@@H]1C[C@@H]2O[C@@]3(O[C@@H]2C(C)(C)O)[C@H](O)[C@@]2(C)[C@@H]4CC[C@H]5C(C)(C)[C@@H](O[C@@H]6OC[C@@H](O)[C@H](O)[C@H]6O)CC[C@@]56C[C@@]46CC[C@]2(C)[C@@H]13`: the Activity with Oocyte [1] was 189%; with Oocyte [2], 256%; in the experiment with Oocyte [3], “Dose-dependent effect”. For the same molecule, the concentration for a half-maximal effect (EC50) in experiment [4] was determined as 28 µM.

With `C[C@@H]1C[C@@H]2O[C@@]3(O[C@@H]2C(C)(C)O)[C@H](O)[C@@]2(C)[C@@H]4CC[C@H]5C(C)(C)[C@@H](O)CC[C@@]56C[C@@]46CC[C@]2(C)[C@@H]13`, in the experiment on Oocyte [1], the Activity was found to be 104%.

In the case of `CC(=O)OC(C)(C)[C@H]1O[C@@]23O[C@H]1C[C@@H](C)[C@@H]2[C@@]1(C)CC[C@@]24C[C@@]25CC[C@H](O[C@@H]2OC[C@H](O)[C@H](O)[C@H]2O)C(C)(C)[C@@H]5CC[C@H]4[C@]1(C)[C@H]3O`, the results for the Activity with Oocyte [1], in the experiment with Oocyte [2] and with Oocyte [3] were 271%, 289% and “Dose-dependent effect”, respectively. The EC50 in experiment [4] amounted to 26 µM.

`CC(=O)O[C@@H]1C[C@@]23C[C@@]24CC[C@H](O)C(C)(C)[C@@H]4CC[C@H]3[C@]2(C)C[C@@H]3O[C@]4(C[C@@H](C)[C@@H]3[C@@]12C)O[C@H](O)[C@@]1(C)O[C@H]41`: the Activity with Oocyte [1] worked out at 126%.

For `CC(=O)O[C@H](C[C@@H](C)[C@H]1C(=O)[C@H](O)[C@@]2(C)[C@@H]3CC[C@H]4C(C)(C)[C@@H](O)CC[C@@]45C[C@@]35CC[C@]12C)[C@H]1OC1(C)C`, the Activity with Oocyte [1] came out at 64%.
